From ChEMBL document CHEMBL1140161, “Structure-activity relationships in 1,4-benzodioxan-related compounds. 9. From 1,4-benzodioxane to 1,4-dioxane ring as a promising template of novel alpha1D-adrenoreceptor antagonists, 5-HT1A full agonists, and cytotoxic agents” (J Med Chem, 2008)

Columns and labels:
[1] = molecular target: T1, Alpha-1A adrenergic receptor (Homo sapiens, UniProt P35348); assay: Displacement of [3H]prazosin from human cloned alpha1A adrenoceptor expressed in CHO cells; type: cell-based
T1 sequence (P35348 whole entry): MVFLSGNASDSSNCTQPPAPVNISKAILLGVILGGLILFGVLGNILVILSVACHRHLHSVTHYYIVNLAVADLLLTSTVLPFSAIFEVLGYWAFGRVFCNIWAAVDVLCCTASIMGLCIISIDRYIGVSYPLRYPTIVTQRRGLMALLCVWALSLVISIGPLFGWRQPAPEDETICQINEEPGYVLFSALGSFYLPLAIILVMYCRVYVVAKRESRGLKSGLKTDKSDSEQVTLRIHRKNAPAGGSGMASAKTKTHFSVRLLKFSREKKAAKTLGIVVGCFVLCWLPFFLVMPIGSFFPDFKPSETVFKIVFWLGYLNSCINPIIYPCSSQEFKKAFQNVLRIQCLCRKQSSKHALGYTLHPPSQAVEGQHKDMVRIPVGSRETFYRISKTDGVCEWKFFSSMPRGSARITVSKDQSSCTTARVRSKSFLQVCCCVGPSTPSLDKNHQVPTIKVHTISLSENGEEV
Method in brief: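 [3H]prazosin binding to cloned human α1-adrenoceptor subtypes expressed in CHO cell membranes. Affinity reported as pKi for each subtype.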

[2] = molecular target: T2, Alpha-1A adrenergic receptor (Rattus norvegicus) (UniProt P43140); assay: Antagonist activity at alpha1A adrenoceptor in Wistar rat prostatic vas deferens assessed as inhibition of (-)-noradrenaline-induced contraction after 30 mins; type: functional, tissue-based
T2 sequence (whole entry): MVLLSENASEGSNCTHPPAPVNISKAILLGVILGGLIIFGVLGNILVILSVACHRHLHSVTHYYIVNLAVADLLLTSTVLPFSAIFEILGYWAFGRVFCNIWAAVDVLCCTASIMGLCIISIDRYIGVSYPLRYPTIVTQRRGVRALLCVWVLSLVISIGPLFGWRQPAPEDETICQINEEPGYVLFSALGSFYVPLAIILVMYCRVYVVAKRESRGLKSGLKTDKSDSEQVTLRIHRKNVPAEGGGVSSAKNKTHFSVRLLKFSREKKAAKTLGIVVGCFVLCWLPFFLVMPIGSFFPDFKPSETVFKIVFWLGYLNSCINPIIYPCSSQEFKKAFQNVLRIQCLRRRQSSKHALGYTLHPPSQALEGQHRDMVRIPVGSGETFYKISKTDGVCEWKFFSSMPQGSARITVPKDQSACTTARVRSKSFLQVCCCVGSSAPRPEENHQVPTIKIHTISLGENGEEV

[3] = molecular target: T3, 5-hydroxytryptamine receptor 1A (Homo sapiens) (UniProt P08908); assay: Agonist activity at human cloned 5HT1A receptor expressed in human HeLa cell membrane assessed as stimulation of [35S]GTPgammaS binding; type: functional, cell membranes
T3 sequence (whole entry): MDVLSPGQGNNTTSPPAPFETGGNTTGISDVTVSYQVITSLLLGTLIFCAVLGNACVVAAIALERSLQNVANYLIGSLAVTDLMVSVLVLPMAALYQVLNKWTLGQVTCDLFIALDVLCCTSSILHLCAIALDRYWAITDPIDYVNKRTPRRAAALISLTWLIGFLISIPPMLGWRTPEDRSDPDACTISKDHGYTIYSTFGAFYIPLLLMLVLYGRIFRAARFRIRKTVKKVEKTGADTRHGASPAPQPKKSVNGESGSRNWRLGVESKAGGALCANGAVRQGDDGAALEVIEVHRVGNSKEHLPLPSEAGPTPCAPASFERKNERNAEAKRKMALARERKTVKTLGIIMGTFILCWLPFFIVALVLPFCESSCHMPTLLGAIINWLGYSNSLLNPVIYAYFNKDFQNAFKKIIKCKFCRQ
Method in brief: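 Membranes from HeLa cells expressing cloned human 5-HT1A receptor; agonist-stimulated [35S]GTPγS binding measured. pD2 is the negative log of the agonist concentration giving 50% of maximal [35S]GTPγS binding stimulation; values from two to three experiments.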

[4] = molecular target: T3, 5-hydroxytryptamine receptor 1A (Homo sapiens); assay: Agonist activity at human cloned 5HT1A receptor expressed in HeLa cell membrane assessed as stimulation of [35S]GTPgammaS binding relative to 5-hydroxytryptamine; type: functional, cell membranes
Method in brief: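 Activation measured as [35S]GTPγS binding in membranes from HeLa cells expressing cloned human 5-HT1A receptor. pD2 is the negative log of agonist concentration giving 50% of maximal stimulation, from two to three experiments agreeing within 20%. Efficacy is given relative to 5-HT.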

[5] = system: PC-3; assay: Induction of apoptosis in human PC3 cells assessed as translocation of phosphatidylserine at 50 uM after 48 hrs by annexin V-FITC staining and cytofluorimetric analysis; type: functional
Method in brief: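 PC-3 prostate cancer cells exposed to compound for 48 h, then stained with annexin V-FITC to detect externalized phosphatidylserine. Read-out by flow cytometry as mean fluorescence intensity (MFI), against untreated and vehicle-treated cells.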

SMILES: COc1ccccc1OCCNC[C@@H]1CO[C@H](c2ccccc2)CO1 (relative stereo)
- Ki [1]: 437 nM
- pKb [2]: 6.47
- pD2 [3]: 7.88
- %max [4]: 85.5

SMILES: COc1cccc(OC)c1OCCNC[C@@H]1CO[C@@H](c2ccccc2)CO1 (relative stereo)
- Ki [1]: 513 nM
- pKb [2]: 7.21

SMILES: COc1ccccc1OCCNC[C@@H]1COCC(c2ccccc2)(c2ccccc2)O1
- Ki [1]: 27.5 nM
- pKb [2]: 6.65
- pD2 [3]: 9.4
- %max [4]: 81.5

SMILES: COc1cccc(OC)c1OCCNC[C@@H]1COC[C@H](c2ccccc2)O1 (relative stereo)
- Ki [1]: 468 nM
- pKb [2]: 6.42

SMILES: COc1ccccc1OCCNC[C@@H]1COC[C@@H](c2ccccc2)O1 (relative stereo)
- Ki [1]: 87.1 nM
- pKb [2]: 7.22

SMILES: c1ccc(OCCNC[C@@H]2COC[C@@H](c3ccccc3)O2)cc1 (relative stereo)
- Ki [1]: 407 nM
- pKb [2]: 7.21

SMILES: c1ccc(OCCNC[C@@H]2COC[C@H](c3ccccc3)O2)cc1 (relative stereo)
- Ki [1]: > 1000 nM
- pKb [2]: 6.72

SMILES: COc1cccc(OC)c1OCCNC[C@@H]1COCC(c2ccccc2)(c2ccccc2)O1
- Ki [1]: 339 nM
- pKb [2]: 6.71
- pD2 [3]: 8.28
- %max [4]: 106

SMILES: COc1ccccc1OCCNC[C@@H]1COC(c2ccccc2)(c2ccccc2)CO1
- Ki [1]: 74.1 nM
- pKb [2]: 6.37

SMILES: COc1ccccc1OCCNC[C@@H]1CO[C@@H](c2ccccc2)CO1 (relative stereo)
- Ki [1]: 158 nM
- pKb [2]: 7.1

SMILES: c1ccc(OCCNC[C@@H]2COCC(c3ccccc3)(c3ccccc3)O2)cc1
- Ki [1]: 170 nM
- pKb [2]: 6.93
- pD2 [3]: 9.11
- %max [4]: 77.1
- Flu intensity [5]: 76.98

SMILES: COc1cccc(OC)c1OCCNC[C@@H]1CO[C@H](c2ccccc2)CO1 (relative stereo)
- Ki [1]: > 1000 nM
- pKb [2]: 5.96

SMILES: COc1ccccc1OCCNC[C@@H]1COC[C@H](c2ccccc2)O1 (relative stereo)
- Ki [1]: 200 nM
- pKb [2]: 6.57
- %max [4]: 78.1

SMILES: COc1cccc(OC)c1OCCNC[C@@H]1COC(c2ccccc2)(c2ccccc2)CO1
- Ki [1]: 89.1 nM
- pKb [2]: 6.08

SMILES: c1ccc(OCCNC[C@@H]2CO[C@H](c3ccccc3)CO2)cc1 (relative stereo)
- Ki [1]: > 1000 nM
- pKb [2]: 6.89

SMILES: c1ccc(OCCNC[C@@H]2CO[C@@H](c3ccccc3)CO2)cc1 (relative stereo)
- Ki [1]: 537 nM
- pKb [2]: 7

SMILES: c1ccc(OCCNC[C@@H]2COC(c3ccccc3)(c3ccccc3)CO2)cc1
- Ki [1]: 224 nM
- pKb [2]: 6.15

SMILES: COc1cccc(OC)c1OCCNC[C@@H]1COC[C@@H](c2ccccc2)O1 (relative stereo)
- Ki [1]: > 1000 nM
- pKb [2]: 5.8
